Activity calls are given as the source filed them. No cut-off for these calls is given here.
Columns and labels:
[1] = Cytotoxicity against human HepG2 cells after 24 hrs by MTT assay; format: cell-based
Summary of the method: (§1)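 HepG2 cells exposed to compound; cell growth measured; CC50 derived from the concentration–growth relationship.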

[2] = Acute toxicity in Kunming mouse assessed as effect on blood GPT level at 250 to 1000 mg/kg, po administered as single dose measured for 7 days; format: organism-based; details: in vivo, 168 h, dose 250-1000 mg/kg, time 7 day
Summary of the method: (§2)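 Kunming mice each received one oral dose at 250, 500, 750 or 1000 mg·kg^-1 and were closely monitored for 7 days. At the end, blood was sampled and GOT, GPT, BUN and CRE were measured […] as liver and kidney function markers.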

[3] = Acute toxicity in Kunming mouse assessed as effect on blood BUN level at 250 to 1000 mg/kg, po administered as single dose measured for 7 days; format: organism-based; details: in vivo, 168 h, dose 250-1000 mg/kg, time 7 day; summary of the method: as §2
[4] = Acute toxicity in Kunming mouse assessed as effect on blood CRE level at 250 to 1000 mg/kg, po administered as single dose measured for 7 days; format: organism-based; details: in vivo, 168 h, dose 250-1000 mg/kg, time 7 day; summary of the method: as §2
Mus musculus [5] = experiment: Antidiabetic activity in KK-Ay mouse assessed as reduction in fasting blood glucose level at 50 mg/kg, po for 50 days by glucose oxidase method (reference value: 13.2 +/- 2.51 mM); format: functional; details: time 50 day
Summary of the method: (§3)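 Lipogenic-diet KK-Ay mice given 50 or 100 mg/kg compound or 5 mg/kg rosiglitazone orally for 50 days, C57BL/6J as normal controls. Fasting blood glucose, glycosylated haemoglobin, AGE, insulin, HOMA-IR, cholesterol, LDL-c, TG, serum creatinine and BUN determined. Mean ± SD, 8-9 mice per group.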

Mus musculus [6] = experiment: Antidiabetic activity in KK-Ay mouse assessed as effect on glycosylated haemoglobin level at 100 mg/kg, po for 50 days by glucose oxidase method (reference value: 8.74 +/- 1.08%); format: functional; details: time 50 day; summary of the method: as §3
Mus musculus [7] = experiment: Antidiabetic activity in KK-Ay mouse assessed as effect on HOMA-IR level at 50 mg/kg, […] by ELISA (reference value: 137 +/- 18.4); format: functional
Mus musculus [8] = experiment: Antidiabetic activity in KK-Ay mouse assessed as effect on HOMA-IR level at 100 mg/kg, […] by ELISA (reference value: 137 +/- 18.4); format: functional
Mus musculus [9] = experiment: Antidiabetic activity in KK-Ay mouse assessed as effect on cholesterol level at 50 mg/kg, […] by ELISA (reference value: 7.38 +/- 1.03 mM); format: functional
Mus musculus [10] = experiment: Antidiabetic activity in KK-Ay mouse assessed as effect on cholesterol level at 100 mg/kg, po for 24 hrs by ELISA (reference value: 7.38 +/- 1.03 mM); format: functional
Mus musculus [11] = experiment: Antidiabetic activity in KK-Ay mouse assessed as effect on Triglycerides level at 100 mg/kg, […] by ELISA (reference value: 4.01 +/- 1.83 mM); format: functional
Mus musculus [12] = experiment: Antidiabetic activity in KK-Ay mouse assessed as effect on serum Creatinine level at 100 mg/kg, po for 24 hrs by ELISA (reference value: 124 +/- 35.1 uM); format: functional
Mus musculus [13] = experiment: Antidiabetic activity in KK-Ay mouse assessed as effect on BUN level at 100 mg/kg, po for 24 hrs by ELISA (reference value: 12.8 +/- 2.97 mM); format: functional
Mus musculus [14] = experiment: Anti-diabetic activity in overnight fasted diabetic KK-Ay mouse assessed as reduction in blood glucose AUC at 5 mg/kg, po […] measured after 35 days by oral glucose tolerance test; format: functional, organism-based
Summary of the method: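 KK-Ay mice orally treated with 50 or 100 mg/kg compound or 5 mg/kg rosiglitazone, C57BL/6J as normal controls. After 35 days of treatment, oral glucose tolerance test and insulin tolerance test run. Blood glucose plotted against time, AUC calculated. Mean ± SD, 8-9 mice per group.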

[15] = Effect on high fat diet-fed po dosed C57BL/6J mouse model of obesity and diabetes assessed as water intake; format: organism-based; details: in vivo
[16] = Effect on high fat diet-fed KK-Ay mouse model of obesity and diabetes assessed as total body weight gain at 100 mg/kg, po (reference value: 43.5 +/- 5.24 g); format: ADME, organism-based; details: in vivo
Summary of the method: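 KK-Ay mice on lipogenic diet, with C57BL/6J mice as normal controls, dosed orally at 50 or 100 mg/kg (test) or 5 mg/kg (RGZ). Food intake (g/day), water intake (mL/day) and body weight recorded before and after treatment; body weight gain calculated. Mean±SD, 8-9 mice per group.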

Mus musculus [17] = experiment: Anti-diabetic activity in high fat diet-fed KK-Ay mouse model of obesity and diabetes assessed as reduction in total protein level in urine at 50 to 100 mg/kg, po measured after 24 hrs; format: functional, organism-based; details: dose 50-100 mg/kg
Summary of the method: (§4)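 Before study end, 24-h urine collected from C57BL/6J controls and KK-Ay mice (untreated, oral 50 or 100 mg/kg compound, or 5 mg/kg rosiglitazone). Volume, glucose, total protein and microalbumin measured by kits. Mean ± SD, 8-9 mice per group, vs C57BL/6J or untreated KK-Ay.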

Mus musculus [18] = species on record: Mus musculus; experiment: Anti-diabetic activity in high fat diet-fed C57BL/6J mouse model of obesity and diabetes assessed as reduction in urine glucose level measured after 24 hrs; format: functional, organism-based; summary of the method: as §4
Mus musculus [19] = species on record: Mus musculus; experiment: Anti-diabetic activity in high fat diet-fed C57BL/6J mouse model of obesity and diabetes assessed as decrease in microalbumin level in urine measured after 24 hrs; format: functional, organism-based; summary of the method: as §4
HepG2 [20] = experiment: Induction of glycolysis in human HepG2 cells assessed as reduction in cellular ATP production at 10 to 40 uM measured after 24 hrs; format: functional, cell-based; details: dose 10-40 µM
Summary of the method: (§5)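 HepG2 cells treated 24 h at the indicated concentrations; RGZ as reference. Supernatants used for glucose consumption and lactate release; lysed cells used for ATP, normalized to protein content. Mean ± SD of 3 or 4 separate experiments; compared with DMSO.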

HepG2 [21] = experiment: Increase in glucose consumption in human HepG2 cells at 10 to 40 uM measured after 24 hrs; format: functional, cell-based; details: dose 10-40 µM; summary of the method: as §5
L6 = experiment: Increase in glucose consumption in rat L6 cells at 10 to 40 uM measured after 24 hrs; format: functional, cell-based; details: dose 10-40 µM
Summary of the method: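 L6 myotubes treated with DMSO, compound or RGZ (20 μM) at the indicated concentrations for 24 h. Culture supernatants assayed for glucose consumption and lactate release; lysed cells assayed for ATP, normalized to protein. Mean ± SD of 3 independent experiments vs DMSO.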

HepG2 [22] = experiment: Cytotoxicity against human HepG2 cells upto 160 uM after 24 hrs by MTT assay; format: cell-based; details: hepg2, 24 h; summary of the method: as §1
[23] = Effect on high fat diet-fed C57BL/6J mouse model of obesity and diabetes assessed as food intake; details: in vivo
HepG2 [24] = experiment: Induction of glycolysis in human HepG2 cells assessed as increase in lactate release at 10 to 40 uM measured after 24 hrs; details: dose 10-40 µM
Mus musculus [25] = experiment: Anti-diabetic activity in high fat diet-fed KK-Ay mouse model of obesity and diabetes assessed as reduction in urine glucose level at 50 to 100 mg/kg, po measured after 24 hrs; details: dose 50-100 mg/kg

With `CCCC[C@@H]1[C@H]2CCCN3CCC[C@@H](CN1S(=O)(=O)c1ccc(C(F)(F)F)cc1)[C@@H]23` the CC50 at 24 h [1] was 642 µM, the Activity [2] was “Non-Toxic” and the Activity [3] was “Non-Toxic”. The Activity [4] was “Non-Toxic”, the Activity (Mus musculus [5]) was 9.44 mM and the Activity (Mus musculus [6]) was 6.75%. It also gave an Activity (Mus musculus [7]) of 74.3, an Activity (Mus musculus [8]) of 46.5 and an Activity (Mus musculus [9]) of 7.05 mM. It also gave an Activity (Mus musculus [10]) of 5.55 mM, an Activity (Mus musculus [11]) of 2.39 mM and an Activity (Mus musculus [12]) of 70.4 µM. The Activity (Mus musculus [13]) was 12.4 mM, the Activity (Mus musculus [14]) was “Active” and the Activity [15] was 4.38 mL/day. For the same molecule, the Activity [16] was 2.53 g, the Activity (Mus musculus [17]) was “Active” and the Activity (Mus musculus [18]) was “Active”. For the same molecule, the Activity (Mus musculus [19]) was “inactive”, the Activity (HepG2 [20]) was “Dose-Dependent Effect” and the Activity (HepG2 [21]) was “Dose-Dependent Effect”. The Activity (L6) was “Dose-Dependent Effect”, the Activity (HepG2 [22]) was “Non-Toxic” and the Activity [23] was 4.29 g/day. For the same molecule, the Activity (HepG2 [24]) was “Dose-Dependent Effect” and the Activity (Mus musculus [25]) was “Active”.
